Experimental data reported in ChEMBL document CHEMBL4304748, “Design, Synthesis, and Biological Evaluation of a New Series of Carvedilol Derivatives That Protect Sensory Hair Cells from Aminoglycoside-Induced Damage by Blocking the Mechanoelectrical Transducer Channel” (J Med Chem, 2019).
The source made the active and inactive calls. The rule behind the calls is not given here.

Columns and labels:
[1] = Otoprotective activity against gentamicin-induced outer hair cell death in CD-1 mouse cochlea at 5 uM after 48 hrs by TRITC-phalloidin staining-based microscopic analysis relative to control; format: functional
Method in brief: (§1)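 Mouse cochlear cultures coincubated for 48 h with 5 μM gentamicin plus compound (5, 10 or 20 μM). OHCs counted in a 300 μm long segment of the mid-basal cochlea. Counts compared with 0.5% DMSO control and with gentamicin + 0.5% DMSO cultures.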

[2] = Cytotoxicity in CD-1 mouse cochlea assessed as induction of cell death in outer hair cell at >=30 uM after 48 hrs by confocal microscopic analysis; format: toxicity, tissue-based
Method in brief: (§2)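 Mouse cochlear cultures exposed for 48 h to compound, either alone or with 5 μM gentamicin. Controls received 0.5% DMSO, or 5 μM gentamicin + 0.5% DMSO. Hair cell survival counted in a 300 μm segment of the mid-basal region. Confocal imaging used to assess IHC and OHC stereociliary bundle morphology.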

[3] = species on record: Mus musculus; assay: Inhibition of MET in CD-1 mouse cochlea outer hair cells assessed as reduction in MET currents at 1 to 10 uM measured at -150 mV to +100 mV membrane potential by patch clamp assay
[4] = species on record: Mus musculus; assay: Inhibition of MET in CD-1 mouse cochlear outer hair cells assessed as reduction in MET currents at 1 to 10 uM measured at -164 mV membrane potential by patch clamp assay
Method in brief: (§3)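 MET currents recorded from OHCs before and during extracellular superfusion of compound at 1, 3 and 10 μM, over membrane potentials from -164 to +96 mV. Currents normalized to the peak control current at +96 mV for each cell. Dose–response curves built at each membrane potential and fitted with eq 1 to give K_D and Hill coefficient.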

[5] = Binding affinity to MET in CD-1 mouse cochlear outer hair cells measured at -164 mV membrane potential by patch clamp assay; method in brief: as §3
[6] = Cytotoxicity in CD-1 mouse cochlea assessed as disruption of hair bundle morphology in inner hair cell at 30 uM after 48 hrs by confocal microscopic analysis; format: toxicity, tissue-based; method in brief: as §2
[7] = Binding affinity to MET in CD-1 mouse cochlear outer hair cells measured at +16 mV membrane potential by patch clamp assay; method in brief: as §3
[8] = Binding affinity to MET in CD-1 mouse cochlear outer hair cells measured at +96 mV membrane potential by patch clamp assay; method in brief: as §3
[9] = Binding affinity to MET in CD-1 mouse cochlear outer hair cells measured at -84 mV membrane potential by patch clamp assay; method in brief: as §3
[10] = species on record: Mus musculus; assay: (§4) Otoprotective activity against gentamicin-induced outer hair cell death in CD-1 mouse cochlea at 20 uM after 48 hrs by TRITC-phalloidin staining-based microscopic analysis relative to control; format: functional; method in brief: as §1
[11] = species on record: Mus musculus; assay: (§5) Otoprotective activity against gentamicin-induced outer hair cell death in CD-1 mouse cochlea at 10 uM after 48 hrs by TRITC-phalloidin staining-based microscopic analysis relative to control; format: functional; method in brief: as §1
[12] = Cytotoxicity in CD-1 mouse cochlea assessed as induction of cell death in outer hair cell at 30 uM in presence of gentamicin after 48 hrs by confocal microscopic analysis; format: toxicity, tissue-based; method in brief: as §2
[13] = Cytotoxicity in CD-1 mouse cochlea assessed as disruption of hair bundle morphology in outer hair cell at 30 uM after 48 hrs by confocal microscopic analysis; format: toxicity, tissue-based; method in brief: as §2
[14] = species on record: Mus musculus; assay: Inhibition of MET in CD-1 mouse cochlea outer hair cells assessed as blockade of MET currents at 10 uM measured at -160 mV to +80 mV membrane potential by patch clamp assay relative to control
Method in brief: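 OHC MET currents recorded before and during exposure to 10 μM compound. Fractional block taken as the current during exposure relative to the control current at each membrane potential.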

[15] = species on record: Mus musculus; assay: Inhibition of MET channel in CD-1 mouse cochlea outer hair bundles assessed as time constant of inward current decline at 1 uM at holding potential of […] by patch clamp assay
Method in brief: (§6)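 MET channels opened by steps from a holding potential of -84 mV, with 1 or 3 μM compound superfused. Currents averaged from 10 repetitions. The current decline was fitted with single exponentials to give time constants, and drug entry rates into hair cells were calculated from these.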

[16] = species on record: Mus musculus; assay: Inhibition of MET channel in CD-1 mouse outer hair bundles assessed as time constant of inward current decline at 3 uM at holding potential of […] by patch clamp assay; method in brief: as §6
[17] = species on record: Mus musculus; assay: Inhibition of MET channel in CD-1 mouse cochlea outer hair cells assessed as reduction in GTTR uptake at 100 uM preincubated for 5 mins followed by GTTR addition and measured after 24 mins by microscopic method
Method in brief: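 Mouse cochlear cultures pre-incubated 5 min with 100 μM compound or 1% DMSO, then 0.2 μM gentamicin Texas Red (GTTR) added. GTTR fluorescence intensity measured in first-row OHCs, with 10 cells analysed from each of three separate experiments (N = 30).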

[18] = species on record: Danio rerio; assay: Otoprotective activity against neomycin-induced neuromast hair cell death in 4 days post fertilized AB zebrafish larvae assessed as increase in hair cell survival incubated for 1 hr by inverted microscopic method; format: functional, organism-based
[19] = species on record: Danio rerio; assay: Otoprotective activity against gentamicin-induced neuromast hair cell death in 4 days post fertilized AB zebrafish larvae assessed as increase in hair cell survival incubated for 6 hrs by inverted microscopic method; format: functional, organism-based
[20] = Toxicity in 3 days post fertilized AB zebrafish larvae assessed as reduction in larvae survival at 100 uM incubated for 48 hrs; design: species or system Danio rerio; details: in vivo
Method in brief: (§7)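 Zebrafish larvae at 3 dpf treated with compound at 30 or 100 μM for 48 h in three trials. Larvae scored for survival and for circulation, then startled and assayed for movement.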

[21] = Toxicity in 3 days post fertilized AB zebrafish larvae assessed as reduction in larvae survival at 30 uM incubated for 48 hrs; design: species or system Danio rerio; details: in vivo; method in brief: as §7
[22] = Toxicity in 3 days post fertilized AB zebrafish larvae assessed as effect on blood circulation at 100 uM incubated for 48 hrs by inverted microscopic method; design: species or system Danio rerio; details: in vivo; method in brief: as §7
[23] = Toxicity in 3 days post fertilized AB zebrafish larvae assessed as effect on blood circulation at 30 uM incubated for 48 hrs by inverted microscopic method; design: species or system Danio rerio; details: in vivo; method in brief: as §7
[24] = Toxicity in 3 days post fertilized AB zebrafish larvae assessed as effect on larval movement at 100 uM incubated for 48 hrs; design: species or system Danio rerio; details: in vivo; method in brief: as §7
[25] = system: Klebsiella pneumoniae; assay: Effect on gentamycin-induced antibacterial activity against Klebsiella pneumoniae at 2.2 uM incubated for 16 to 20 hrs by BacTiter-Glo assay; format: ADME, organism-based; details: in vivo
[26] = system: Pseudomonas aeruginosa; assay: Effect on gentamycin-induced antibacterial activity against Pseudomonas aeruginosa at 2.2 uM incubated for 16 to 20 hrs by BacTiter-Glo assay; format: ADME, organism-based; details: in vivo
[27] = system: Staphylococcus aureus; assay: Effect on gentamycin-induced antibacterial activity against Staphylococcus aureus at 2.2 uM incubated for 16 to 20 hrs by BacTiter-Glo assay; format: ADME, organism-based; details: in vivo
[28] = system: Klebsiella pneumoniae; assay: Effect on gentamycin-induced antibacterial activity against Klebsiella pneumoniae at 11 uM incubated for 16 to 20 hrs by BacTiter-Glo assay; format: ADME, organism-based; details: in vivo
[29] = system: Pseudomonas aeruginosa; assay: Effect on gentamycin-induced antibacterial activity against Pseudomonas aeruginosa at 11 uM incubated for 16 to 20 hrs by BacTiter-Glo assay; format: ADME, organism-based; details: in vivo
[30] = system: Staphylococcus aureus; assay: Effect on gentamycin-induced antibacterial activity against Staphylococcus aureus at 11 uM incubated for 16 to 20 hrs by BacTiter-Glo assay; format: ADME, organism-based; details: in vivo
[31] = species on record: Mus musculus; assay: Inhibition of MET in CD-1 mouse outer hair cells assessed as reduction in MET currents at 3 to 10 uM measured at -160 mV to +96 mV membrane potential by patch clamp assay
[32] = Solubility of the compound; format: physicochemical
[33] = Cytotoxicity against CD-1 mouse cochlea assessed as induction of cell death in outer hair cell at >=30 uM after 48 hrs in presence of gentamicin by confocal microscopic analysis; format: toxicity, tissue-based; method in brief: as §2
[34] = Cytotoxicity in CD-1 mouse cochlea assessed as induction of cell death in outer hair cell at 10 to 20 uM after 48 hrs by confocal microscopic analysis; format: toxicity, tissue-based; method in brief: as §2
[35] = Cytotoxicity in CD-1 mouse cochlea assessed as induction of cell damage in inner hair cell at 20 uM in presence of gentamicin after 48 hrs by confocal microscopic analysis; format: toxicity, tissue-based; method in brief: as §2
[36] = Cytotoxicity in CD-1 mouse cochlea assessed as disruption of hair bundle morphology in inner hair cell at 20 uM in presence of gentamicin after 48 hrs by confocal microscopic analysis; format: toxicity, tissue-based; method in brief: as §2
[37] = Cytotoxicity in CD-1 mouse cochlea assessed as disruption of hair bundle morphology in outer hair cell at 20 uM in presence of gentamicin after 48 hrs by confocal microscopic analysis; format: toxicity, tissue-based; method in brief: as §2
[38] = Cytotoxicity in CD-1 mouse cochlea assessed as disruption of hair bundle morphology in inner hair cell at 20 uM after 48 hrs by confocal microscopic analysis; format: toxicity, tissue-based; method in brief: as §2
[39] = Cytotoxicity in CD-1 mouse cochlea assessed as disruption of hair bundle morphology in outer hair cell at 20 uM after 48 hrs by confocal microscopic analysis; format: toxicity, tissue-based; method in brief: as §2
[40] = Cytotoxicity in CD-1 mouse cochlea assessed as induction of cell damage in inner hair cell at 20 uM after 48 hrs by confocal microscopic analysis; format: toxicity, tissue-based; method in brief: as §2
[41] = Cytotoxicity in CD-1 mouse cochlea assessed as induction of cell death in inner hair cell at >=30 uM in presence of gentamicin after 48 hrs by confocal microscopic analysis; format: toxicity, tissue-based; method in brief: as §2
[42] = Cytotoxicity in CD-1 mouse cochlea assessed as induction of cell death in inner hair cell at >=30 uM after 48 hrs by confocal microscopic analysis; format: toxicity, tissue-based; method in brief: as §2
[43] = as §4; format: functional; method in brief: as §1
[44] = as §5; format: functional; method in brief: as §1
[45] = species on record: Mus musculus; details: CD-1, 10 uM
[46] = species on record: Mus musculus; details: CD-1, 10 uM; remark: listed apart in the source
[47] = species on record: Mus musculus; details: CD-1, 10 uM; remark: listed apart in the source
[48] = species on record: Mus musculus; details: CD-1, 1 to 10 uM
[49] = species on record: Mus musculus; details: CD-1, 1 to 10 uM; remark: listed apart in the source

In the case of `COc1ccccc1OCCNCCCOc1cccc2[nH]c3ccccc3c12`, the Activity [1] is reported as 88%, the Activity [2] is reported as “Toxic” and the inhibition [3] is reported as “Active”. For the same compound, the inhibition [4] was “inactive”, the Kd [5] was 4600 nM and the Activity [6] was “Toxic”. The Kd [7] was 1000 nM, the Kd [8] was 1700 nM and the Kd [9] was 2400 nM. The Activity [10] was “Active”, the Activity [11] was “Active” and the Activity [12] was “Non-Toxic”. The Activity [13] was “Toxic”, the inhibition [14] was 100% and the TIME [15] was 2.75e-06 h. For the same compound, the TIME [16] was 1.67e-06 h, the inhibition [17] was “Active” and the EC50 [18] was 2080 nM. The EC50 [19] was 10800 nM, the Activity [20] was “Non-Toxic” and the Activity [21] was “Non-Toxic”. The Activity [22] was “Non-Toxic”, the Activity [23] was “Non-Toxic” and the Activity [24] was “Non-Toxic”. The Activity [25] was “Non-Toxic”, the Activity [26] was “Non-Toxic” and the Activity [27] was “Non-Toxic”. The Activity [28] was “Non-Toxic”, the Activity [29] was “Non-Toxic” and the Activity [30] was “Non-Toxic”.

For `COc1ccccc1OCCN(CCCOc1cccc2[nH]c3ccccc3c12)CCOc1ccccc1OC`, the Activity [11] was “inactive”, the inhibition [31] was “inactive” and the solubility [32] was “Insoluble”.

For `COc1ccccc1OCCNCC(O)COc1cccc2[nH]c3ccccc3c12` (stereo not drawn) [CARVEDILOL], the Activity [1] was 54%, the Activity [33] was “Toxic” and the Activity [34] was “Non-Toxic”. For the same compound, the Activity [35] was “Toxic”, the Activity [36] was “Toxic” and the Activity [37] was “Toxic”. For the same compound, the Activity [38] was “Toxic”, the Activity [39] was “Toxic” and the Activity [40] was “Toxic”. For the same compound, the Activity [2] was “Toxic”, the Activity [41] was “Toxic” and the Activity [42] was “Toxic”. For the same compound, the inhibition [4] was “inactive”, the Kd [5] was 6300 nM and the Kd [7] was 100 nM. For the same compound, the Kd [8] was 1500 nM, the Kd [9] was 2000 nM and the Activity [43] was 100%. It also gave an Activity [44] of 100%, a TIME [15] of 5e-06 h and a TIME [16] of 2.67e-06 h. The inhibition [17] was “Active”, the EC50 [18] was 2470 nM and the EC50 [19] was 11000 nM. For the same compound, the Activity [20] was “Toxic”, the Activity [21] was “Non-Toxic” and the Activity [22] was “Toxic”. For the same compound, the Activity [23] was “Non-Toxic”, the Activity [24] was “Toxic” and the Activity [25] was “Non-Toxic”. For the same compound, the Activity [26] was “Non-Toxic”, the Activity [27] was “Non-Toxic” and the Activity [28] was “Non-Toxic”. The Activity [29] was “Non-Toxic”, the Activity [30] was “Non-Toxic” and the inhibition [45] was “Active”. The inhibition [46] was “Active”, the inhibition [47] was “Active” and the inhibition [48] was “Active”. The inhibition [49] was “inactive”.
